# Screens as filed in PubChem.
# M5 antag – human M5 muscarinic receptor antagonists, primary screen, CHO cells, Fluo-8 calcium fluorescence. CHO-hM5 cells, ACh EC80. inhibition, % at 3 µM. 360,000 compounds, 0.59% hits;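 active = inhibition above a per-plate cutoff, the mean of that plate's test compounds plus 3 SD, cut at about 27% in these data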;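 also: 0% = acetylcholine EC80 with DMSO and 100% = DMSO without agonist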
# CHRM5 agonist – human M5 muscarinic receptor agonists, primary screen, CHO-K1 cells, Fluo-8 calcium fluorescence | activation, % at 3 µM | 360,000 compounds, 0.19% hits | AID 624037, 2012 | CHO-K1 hM5 cells; 0% DMSO wells, 100% maximal acetylcholine response;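 active = activation above the run's mean over test compounds plus 3 SD, cut at about 23% in these data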;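 also: signal is peak over basal fluorescence ratio across the kinetic read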
# M4 ag – human M4 muscarinic receptor agonists, primary screen, CHO-K1 cells, Fluo-8 calcium fluorescence; activation, % at 3 µM; 360,000 compounds, 0.14% hits; CHO-K1 hM4/Gqi5; vehicle 0%, full acetylcholine response 100%;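 active = activation above the run mean over all test wells plus 3 SD, cut at about 32% in these data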;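 also: peak over basal fluorescence ratio per well then scaled between controls; 0% = DMSO wells and 100% = acetylcholine at EC100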
# Target sequence (P08173 whole entry, looked up): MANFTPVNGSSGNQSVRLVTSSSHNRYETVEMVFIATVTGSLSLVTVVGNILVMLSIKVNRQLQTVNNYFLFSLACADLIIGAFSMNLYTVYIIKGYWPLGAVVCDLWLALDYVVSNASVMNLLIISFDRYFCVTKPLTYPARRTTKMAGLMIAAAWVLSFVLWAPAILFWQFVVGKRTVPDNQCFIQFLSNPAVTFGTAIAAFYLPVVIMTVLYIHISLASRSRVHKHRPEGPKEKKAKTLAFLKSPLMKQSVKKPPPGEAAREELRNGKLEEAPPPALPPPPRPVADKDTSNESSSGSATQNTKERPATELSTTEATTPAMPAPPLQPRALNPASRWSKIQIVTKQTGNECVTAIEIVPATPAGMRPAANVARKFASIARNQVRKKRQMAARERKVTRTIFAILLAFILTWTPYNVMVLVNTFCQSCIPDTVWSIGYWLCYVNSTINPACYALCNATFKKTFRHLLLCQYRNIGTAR
# M5 PAM – human M5 muscarinic receptor positive allosteric modulators, primary screen, CHO-K1 cells, Fluo-8 calcium fluorescence; activation, % at 3 µM; CHO-K1 hM5, ACh EC20 PAM; 0% = ACh EC20, 100% = ACh EC100; Muscarinic acetylcholine receptor M5 (Homo sapiens), P08912; AID 624038, 2012; 360,000 compounds, 0.3% hits;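 active = activation above the run cutoff, the mean activation of all test compounds plus 3 SD, cut at about 18% in these data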
#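 System: CHO-K1 cell line with stable human muscarinic M5 receptor expression | Also added: EC20 acetylcholine as agonist stimulus | Compound: One concentration, 3 µM final (nominal) | Timing: Fluo-8 loading 80 min at 37 °C plus 30 min room temperature | Measured by: Fluo-8 calcium dye fluorescence, kinetic read | Read-out basis: % activation, ACh-normalized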
# M4 PAM – human M4 muscarinic receptor positive allosteric modulators, primary screen, CHO-K1 cells, Fluo-8 calcium fluorescence. 360,000 compounds, 0.4% hits. CHO-K1 hM4/Gqi5, ACh EC20; 0% = ACh EC20, 100% = maximal ACh. Muscarinic acetylcholine receptor M4 (Homo sapiens), P08173. activation, % at 3 µM;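 active = activation above its plate's cutoff, the mean activation of sample wells plus 3 SD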
# CHRM4 antagonist – human M4 muscarinic receptor antagonists, primary screen, CHO cells, Fluo-8 calcium fluorescence; Muscarinic acetylcholine receptor M4 (Homo sapiens), P08173; CHO-hM4 cells, ACh EC80; inhibition, % at 3 µM; 360,000 compounds, 0.73% hits;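 active = inhibition above its plate's cutoff, the mean inhibition of sample wells plus 3 SD, cut at about 27% in these data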;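 also: 0% = acetylcholine EC80 with DMSO and 100% = DMSO without agonist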
# * marks the source's active call; other numbers are inactive results. Most compounds without a hit are left out; they make up all but 1.8% or so of the library.
SMILES,M5 antag,CHRM5 agonist,M4 ag,M5 PAM,M4 PAM,CHRM4 antagonist
Cc1ccc2[nH]c(-c3ccccc3)c(CN3CCCC3)c(=O)c2c1,-13.7,-3.5,-0.4,20.3*,13.2,-10.8
CSc1ccc(CN2CCC(Cc3ccccc3)CC2)cc1,1.0,-24.8,0.9,-14.6,-17.8,27.7*
O=S(=O)(c1ccc(Cl)cc1)N1CCN(C2CCN(Cc3ccccc3)CC2)CC1,-6.0,-12.6,2.1,-44.2,-14.8,14.7
COC(=O)c1c(C)oc2ccc(N(C(=O)c3ccncc3)S(=O)(=O)c3ccc4ccccc4c3)cc12,25.4,0.9,7.1,-14.8,-9.6,33.1*
Cc1cccc(NC(=O)CSCC(=O)NNC(=O)c2ccoc2C)c1,-3.4,-3.1,0.8,-5.2,22.6*,0.2
CCc1ccc(NC(=O)Cn2cc([N+](=O)[O-])nc2C)cc1,-3.1,4.5,1.7,20.6*,1.2,0.6
c1ccc(-c2nnc(OCC3CCCO3)c3ccccc23)cc1 (centres undefined),0.7,-1.0,1.2,-3.7,-8.7,11.9
Cc1ccc[n+](C(C)C(=O)Nc2ccc(C)c([N+](=O)[O-])c2)c1 (centres undefined),-0.4,-5.0,0.0,-2.1,-7.9,-4.6
O=C(NCCOc1ccc(F)cc1)C1CCC(=O)N(Cc2ccc(Cl)cc2)C1 (centres undefined),-2.5,-0.6,4.3,-4.0,-3.2,0.2
CC(C)CC(=O)Nc1ccc(S(=O)(=O)N2CCCC2)cc1,28.2*,-5.0,0.7,-3.4,-6.0,8.9
COCCCN1CCN(C2Cc3ccccc3Sc3ccc(Cl)cc32)CC1 (centres undefined),30.5*,0.9,15.0,-18.2,-32.9,6.5
O=C(/C(=C/c1ccc(Cl)cc1)c1nc2ccccc2[nH]1)c1ccccc1,12.6,-5.4,0.9,-23.4,-20.2,38.2*
Cc1ccc(SCC(=O)OCC(=O)N2CCN(C(=O)c3ccco3)CC2)c(C)c1,4.0,0.8,1.0,4.3,11.8,-9.0
CCN(CC(=O)Nc1c(F)cccc1F)C(=O)c1cccc(S(=O)(=O)N(C)c2ccccc2)c1,11.2,1.6,5.4,-9.7,-8.6,4.5
CCOC(=O)C1(Cc2cccc(Cl)c2)CCCN(C(=O)CCOC)C1 (centres undefined),-10.1,1.3,1.8,6.0,23.8*,-14.9
CC(C)(C)OC(=O)N1Cc2ccccc2C[C@H]1C(=O)NCC(=O)NCC1CCCO1 (some centres undefined),-4.6,-7.0,0.3,-1.6,5.4,-8.1
Nc1cccc(N2C(=O)c3cccc4c(N)ccc(c34)C2=O)c1,8.5,20.6,39.1*,-11.3,-12.3,4.5
COC(=O)C1=C(C)NC(C)=C(C(=O)OCCN(C)Cc2ccccc2)C1c1cccc([N+](=O)[O-])c1 (centres undefined),17.4,3.1,16.7,-19.2,-17.8,34.9*
CC(=O)N1CCC(C(=O)N2c3ccccc3N=C(c3ccc(C(F)(F)F)cc3)C2C(=O)NC(C)(C)C)CC1 (centres undefined),2.9,0.7,0.8,-2.6,7.8,-8.0
CCOC(=O)COc1ccccc1/C=C\[N+](=O)[O-],17.2,-1.2,4.2,-2.9,-8.9,27.5*
Cc1cc(NC(=O)CSc2ccc3nnc(CCNC(=O)c4ccccc4)n3n2)no1,0.6,-7.4,0.9,-3.9,30.4*,-3.0
CC(=O)N1CCN(c2nc3ccc(Br)cc3s2)CC1,-9.7,1.2,5.1,5.6,-0.3,-2.5
O=C(COc1cccc(Cl)c1)NNC(=S)Nc1ccccc1,-4.6,-1.0,1.4,-7.1,-0.5,1.4
O=C(NCc1ccccc1)C(=O)c1cn(CC(=O)N2CCOCC2)c2ccccc12,0.5,0.7,2.3,3.8,1.1,-3.5
Cc1c(Cl)cccc1NC(=O)CNC(=O)c1ccc2c(c1)OCCO2,-0.2,1.1,2.8,-0.2,21.8*,-39.7
SMILES,M5 antag,CHRM5 agonist,M4 ag,M5 PAM,M4 PAM,CHRM4 antagonist
FC(F)(F)c1ccc(-n2cnc3ccccc32)nc1,-15.5,5.7,1.7,-1.9,0.1,-12.8
COc1ccc(CCNC(=O)COC(=O)c2cncc(Br)c2)cc1OC,-3.4,5.9,1.3,-6.3,1.0,2.9
CCOc1ccc(NC(=O)Nc2ccc3nsnc3c2)cc1,32.6*,5.5,17.4,-22.9,-11.5,1.6
Cc1ccc(Sc2c([N+](=O)[O-])ncn2C)cc1,1.4,-3.3,0.1,-0.3,0.5,6.7
O=C(O)c1cccc(-c2ccc(/C=N/Nc3ccc([N+](=O)[O-])cc3)o2)c1,34.1*,34.2*,11.8,-16.2,-17.4,27.3*
Cc1ccc(NC(=O)NNC(=O)COc2ccc([N+](=O)[O-])cc2)cc1C,-13.4,-3.0,1.2,1.1,0.3,-4.5
CSC(=S)N/N=C/c1ccc(Br)cc1,1.8,-2.8,1.6,-2.0,23.1*,-16.1
c1ccc(-n2cnc3ccccc32)nc1,13.9,-3.3,0.3,-2.7,-0.3,-5.5
CC(=O)N1CC2([N+](=O)[O-])CN(C(C)=O)CC([N+](=O)[O-])(C1)C2(C)C,-9.2,2.0,0.3,9.7,19.6*,-1.9
CSc1cccc(NC(=O)CCNS(=O)(=O)c2ccc3[nH]c(=O)oc3c2)c1,-8.2,-0.4,0.8,4.9,1.5,7.9
CN(C)c1cc[n+](Cc2c(Cl)cccc2Cl)cc1,55.0*,-6.1,0.8,-20.2,-34.4,60.6*
Cc1cc(C)c(-c2csc(NC(=O)c3cc([N+](=O)[O-])ccc3N3CCOCC3)n2)c(C)c1,23.2,-9.8,-1.3,-20.4,-17.8,36.1*
Cn1ccnc1SCC(=O)Nc1cc(F)ccc1F,-6.5,-3.0,0.7,0.6,9.4,-12.4
CCOc1ccc(NC(=O)Nc2cccc(C(=O)O)c2)cc1,5.2,-4.1,6.1,-0.8,4.5,8.4
O=C(Nc1ccc(NC(=O)c2sc3ccccc3c2Cl)cc1Cl)c1ccco1,8.4,-4.3,-0.2,0.1,3.6,1.6
CCOP(=O)(O)c1cccc(OCCOCCOc2cccc(P(=O)(O)OCC)c2)c1,12.3,2.0,0.0,-3.0,-2.0,5.9
